# Test results from ChEMBL document CHEMBL3108738, “The chemical and biological potential of C ring modified triterpenoids” (Eur J Med Chem, 2014).
# The source made the active and inactive calls. The calls are words filed in the database; no cut-off is given here.
# Experiments:
# [1] = test system: NIH3T3; assay: Cytotoxicity against mouse NIH/3T3 cells after 96 hrs by SRB assay; format: ADME, cell-based; details: NIH3T3, 96 h
# [2] = test system: MCF7; assay: Cytotoxicity against human MCF7 cells after 96 hrs by SRB assay; format: functional, cell-based; details: MCF7, 96 h
# [3] = test system: A549; assay: Cytotoxicity against human A549 cells after 96 hrs by SRB assay; format: functional, cell-based; details: A549, 96 h
# [4] = test system: HT-29; assay: Cytotoxicity against human HT-29 cells after 96 hrs by SRB assay; format: functional, cell-based; details: HT-29, 96 h
# [5] = test system: A2780; assay: Cytotoxicity against human A2780 cells after 96 hrs by SRB assay; format: functional, cell-based; details: A2780, 96 h
# [6] = test system: 8505C; assay: cells; format: functional, cell-based; details: Homo sapiens, 96 h
# [7] = Cytotoxicity against human 518A2 cells after 96 hrs by SRB assay; format: functional, cell-based; details: 518A2, 96 h
# [8] = test system: A2780; assay: Induction of apoptosis in human A2780 cells assessed as necrotic cells at 30 uM after 24 hrs by annexin V/propidium iodide staining-based FACS analysis (reference value: 6.37%); format: functional
# [9] = test system: A2780; assay: Induction of apoptosis in human A2780 cells assessed as vital cells at 30 uM after 24 hrs by annexin V/propidium iodide staining-based FACS analysis (reference value: 82.15%); format: functional
# [10] = test system: A2780; assay: Induction of apoptosis in human A2780 cells assessed as secondary necrotic cells at 30 uM after 24 hrs by annexin V/propidium iodide staining-based FACS analysis (reference value: 9.71%); format: functional
# [11] = test system: A2780; assay: Induction of apoptosis in human A2780 cells assessed as necrotic cells at 30 uM after 24 hrs by annexin V/propidium iodide staining-based FACS analysis (reference value: 1.78%); format: functional
# [12] = test system: A2780; assay: Induction of apoptosis in human A2780 cells at 30 uM after 24 hrs by annexin V/propidium iodide staining-based FACS analysis; format: functional
# [13] = test system: A2780; assay: Cell cycle arrest in human A2780 cells assessed as accumulation at S phase at 30 uM by propidium iodide staining-based FACS analysis (reference value: 32.439 %); format: functional
# [14] = test system: A2780; assay: Cell cycle arrest in human A2780 cells assessed as accumulation at G2 phase at 30 uM by propidium iodide staining-based FACS analysis (reference value: 15.721 %); format: functional
# [15] = test system: A2780; assay: Cell cycle arrest in human A2780 cells assessed as accumulation at G1 phase at 30 uM by propidium iodide staining-based FACS analysis (reference value: 51.839 %); format: functional
# [16] = test system: A2780; assay: Cell cycle arrest in human A2780 cells at 30 uM by propidium iodide staining-based FACS analysis; format: functional
# [17] = test system: A2780; assay: Induction of apoptosis in human A2780 cells assessed as DNA ladder formation at 30 uM after 24 hrs by electrophoresis; format: functional, cell-based
# Summary of the method: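 A2780 cells were exposed to 30 µM compound for 24 h. Floating (dead) cells were collected and washed with PBS, and DNA fragmentation was examined by gel laddering alongside an untreated control.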
SMILES,IC50 [1] [µM],IC50 [2] [µM],IC50 [3] [µM],IC50 [4] [µM],IC50 [5] [µM],IC50 [6] [µM],IC50 [7] [µM],Activity [8] [%],Activity [9] [%],Activity [10] [%],Activity [11] [%],Activity [12] [%],Activity [13] [%],Activity [14] [%],Activity [15] [%],Activity [16],Activity [17]
CC1(C)CC[C@]2(C(=O)OCc3ccccc3)CC[C@]3(C)C(=CC[C@@H]4[C@@]5(C)CC[C@H](O)C(C)(C)[C@@H]5CC[C@]43C)[C@@H]2C1,22.4,15.8,28,28.7,23,29.1,28,,,,,,,,,,
CC1(C)CC[C@]2(C(=O)OCc3ccccc3)CC[C@]3(C)[C@H](C(=O)C[C@@H]4[C@@]5(C)CC[C@H](O)C(C)(C)[C@@H]5CC[C@]43C)[C@@H]2C1,,,,,,,,13.82,74.47,11.08,0.62,,,,,,
COC(=O)[C@]12CCC(C)(C)C[C@H]1C1=C(O)C(=O)[C@@H]3[C@@]4(C)CC[C@H](O)C(C)(C)[C@@H]4CC[C@@]3(C)[C@]1(C)CC2,25.8,25.8,25.6,15.3,17.5,23.3,21.2,48.08,25.72,19.74,6.65,>50,21.594,18.968,59.438,,
CN[C@@H]1C[C@H]2O[C@@](C)([C@@H]1OC)n1c3ccccc3c3c4c(c5c6ccccc6n2c5c31)C(=O)NC4 [STAUROSPORINE],,0.4,,,,,,,,,,,,,,,
CC1(C)CC[C@]2(C(=O)O)CC[C@]3(C)C(=CC[C@@H]4[C@@]5(C)CC[C@H](O)C(C)(C)[C@@H]5CC[C@]43C)[C@@H]2C1 [OLEANOLIC_ACID],76.4,> 60,72.3,38.8,14,> 60,> 60,,,,,,,,,,
COC(=O)[C@]12CCC(C)(C)C[C@H]1C1=CC[C@@H]3[C@@]4(C)C[C@@H](OC(C)=O)[C@H](OC(C)=O)C(C)(C)[C@@H]4CC[C@@]3(C)[C@]1(C)CC2,30.5,> 30,7.8,26.3,6.8,13.3,8.6,,,,,,,,,,
COC(=O)[C@]12CCC(C)(C)C[C@H]1C1=CC[C@@H]3[C@@]4(C)CC[C@H](OC(C)=O)C(C)(C)[C@@H]4CC[C@@]3(C)[C@]1(C)CC2,34.3,16.7,26.1,26.7,8.6,20.5,34.1,15.68,72.47,9.43,2.41,,28.805,15.901,55.294,inactive,
CC1(C)CC[C@@]23CC[C@]4(C)[C@@](OC2=O)([C@@H]3C1)[C@@H](Br)C[C@@H]1[C@@]2(C)C[C@@H](O)[C@H](O)C(C)(C)[C@@H]2CC[C@]14C,43.1,,29.1,> 90,25.9,36.5,,,,,,,,,,,
COC(=O)[C@]12CCC(C)(C)C[C@H]1C1=CC(=O)[C@@H]3[C@@]4(C)CC[C@H](O)C(C)(C)[C@@H]4CC[C@@]3(C)[C@]1(C)CC2,24.8,21.3,15.1,18.5,6.6,13,15.6,34.13,33.08,29.68,3.11,>50,,,,,Active
CC(=O)O[C@H]1CC[C@]2(C)[C@H]3C[C@H](O)[C@]45OC(=O)[C@@]6(CCC(C)(C)C[C@H]64)CC[C@@]5(C)[C@]3(C)CC[C@H]2C1(C)C,85.7,> 90,> 90,> 90,63.2,> 90,> 90,11.84,74.74,11.89,1.54,,32.261,15.86,51.879,inactive,
COC(=O)[C@]12CC[C@@H](C)[C@H](C)[C@H]1C1=CC[C@@H]3[C@@]4(C)CC[C@H](O)C(C)(C)[C@@H]4CC[C@@]3(C)[C@]1(C)CC2 [METHYL URSOLATE],,22.2,20.2,25.4,15.3,20.6,17.7,,,,,,,,,,
COC(=O)[C@]12CCC(C)(C)C[C@H]1C1=CC(=O)[C@@H]3[C@@]4(C)CC[C@H](OC(C)=O)C(C)(C)[C@@H]4CC[C@@]3(C)[C@]1(C)CC2,33.6,,66.1,29.4,40,16.2,24.1,13.28,72.75,12.57,1.4,,25.334,17.835,56.831,,
CC1(C)CC[C@@]23CC[C@]4(C)[C@@](OC2=O)([C@@H]3C1)[C@@H](Cl)C[C@@H]1[C@@]2(C)C[C@@H](O)[C@H](O)C(C)(C)[C@@H]2CC[C@]14C,> 90,,33.1,510,34.2,18,,,,,,,,,,,
CC1(C)CC[C@@]23CC[C@]4(C)[C@@](OC2=O)([C@@H]3C1)[C@@H](I)C[C@@H]1[C@@]2(C)C[C@@H](O)[C@H](O)C(C)(C)[C@@H]2CC[C@]14C,80.2,,34.4,> 90,31.5,72.1,,,,,,,,,,,
COC(=O)[C@]12CCC(C)(C)C[C@H]1[C@H]1C(=O)C[C@@H]3[C@@]4(C)C[C@@H](OC(C)=O)[C@H](OC(C)=O)C(C)(C)[C@@H]4CC[C@@]3(C)[C@]1(C)CC2,31.7,23.8,14.1,17.6,11.6,10.3,9.6,,,,,,,,,,
CC1(C)CC[C@]2(C(=O)O)CC[C@]3(C)C(=CC[C@@H]4[C@@]5(C)C[C@@H](O)[C@H](O)C(C)(C)[C@@H]5CC[C@]43C)[C@@H]2C1 [MASLINIC ACID],21.4,16.6,,,,,,,,,,,,,,,
COC(=O)[C@]12CCC(C)(C)C[C@H]1C1=CC[C@@H]3[C@@]4(C)C[C@@H](O)[C@H](O)C(C)(C)[C@@H]4CC[C@@]3(C)[C@]1(C)CC2 [MASLINIC ACID METHYL ESTER],,,,,17.8,,,,,,,,,,,,
CC1(C)CC[C@@]23CC[C@]4(C)[C@@](OC2=O)([C@@H]3C1)[C@@H](O)C[C@@H]1[C@@]2(C)C[C@@H](O)[C@H](O)C(C)(C)[C@@H]2CC[C@]14C,22.1,> 90,> 90,92.8,39.9,> 90,78.4,,,,,,,,,,
